Among the data in ChEMBL document CHEMBL1629441, “Synthesis, in vitro and in vivo biological evaluation, and comprehensive understanding of structure-activity relationships of dipeptidyl boronic acid proteasome inhibitors constructed from β-amino acids” (J Med Chem, 2010) are IC50 values, retold here.

One may read the IC50 as the concentration that gives 50% inhibition.

The first assay is described as follows: Inhibition of human 20S proteasome chymotrypsin-like activity by fluorimetric assay.
Conditions: not given; call rule not given here
The procedure, abridged: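 Human 20S proteasome preincubated with test compound, then Suc-Leu-Leu-Val-Tyr-AMC hydrolysis monitored 1 h at 37 °C by fluorescence (excitation 360 nm, 465 nm). Buffer pH 7.5: 20 mM Tris, 1 mM DTT, 10% glycerol, 0.02% (w/v) SDS; DMSO 3% (v/v) final. IC50 from five concentrations, each in duplicate; bortezomib standard.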
Consider `COc1cccc(C(CC(=O)N[C@@H](CC(C)C)B(O)O)NC(=O)C(=O)OC(C)(C)C)c1` (some centres undefined), for which the IC50 entry is “Not Active”. For the compound `CC(C)C[C@H](NC(=O)CC(NC(=O)c1ccccc1)c1ccccc1[N+](=O)[O-])B(O)O` (some centres undefined), the IC50 result is given as “Not Active”. Regarding `O=C(CC(NC(=O)c1ccccc1)c1cccc(F)c1)N[C@@H](CC1CCCCC1)B(O)O` (some centres undefined), the IC50 result is on record as “Not Active”. The same measure, in the same setting: to `CC(C)C[C@H](NC(=O)CC(NC(=O)c1cccnc1)c1ccccc1Cl)B(O)O` (some centres undefined) belongs “Not Active”; to `O=C(CC(NC(=O)c1ccccc1)c1cccc(Cl)c1)N[C@@H](CC1CCCCC1)B(O)O` (some centres undefined), “Not Active”; to `CC(C)C[C@H](NC(=O)CC(NC(=O)C(=O)OC(C)(C)C)c1cccc(Cl)c1)B(O)O` (some centres undefined), “Not Active”. Still for that read-out and setting: to `CC(C)C[C@H](NC(=O)CC(NC(=O)c1cccnc1)c1cccc(F)c1)B(O)O` (some centres undefined) belongs “Not Active”. `CC(=O)NC(CC(=O)N[C@@H](CC(C)C)B(O)O)c1cccc(F)c1` (some centres undefined): the half-inhibitory concentration (IC50) result is listed as “Not Active”.

As to `Cc1ccccc1C[C@H](NC(=O)CC(NC(=O)c1ccccc1)c1cccc(F)c1)B(O)O` (some centres undefined), the concentration for half-maximal inhibition (IC50) entry is “Not Active”. Regarding `COc1cccc(C(CC(=O)N[C@@H](CC(C)C)B(O)O)NC(C)=O)c1` (some centres undefined), the concentration for half-maximal inhibition (IC50) result is “Not Active”. Regarding `CC(C)C[C@H](NC(=O)CC(NC(=O)c1cccnc1)c1ccccc1[N+](=O)[O-])B(O)O` (some centres undefined), the IC50 entry is on record as “Not Active”. Still for that read-out and setting: next, `Cc1ccccc1C[C@H](NC(=O)CC(NC(=O)c1ccccc1)c1cccc(Cl)c1)B(O)O` (some centres undefined): “Not Active”; `O=C(CC(NC(=O)c1cccnc1)c1cccc(Cl)c1)N[C@@H](CC1CCCCC1)B(O)O` (some centres undefined): “Not Active”; `CC(C)C[C@H](NC(=O)CC(NC(=O)C(=O)OC(C)(C)C)c1cccc(F)c1)B(O)O` (some centres undefined): “Not Active”.

As for `CC(=O)NC(CC(=O)N[C@@H](CC(C)C)B(O)O)c1cccc(Cl)c1` (some centres undefined), the IC50 result is “Not Active”. `COc1cccc(C(CC(=O)N[C@@H](Cc2ccccc2C)B(O)O)NC(=O)c2cccnc2)c1` (some centres undefined): the concentration for half-maximal inhibition (IC50) entry is “Not Active”. Take `O=C(CC(NC(=O)c1ccccc1)c1cccc(Cl)c1)N[C@@H](Cc1cccc(F)c1)B(O)O` (some centres undefined): the 50% inhibitory concentration (IC50) result is recorded as “Not Active”.

Consider `Cc1cccc(C[C@H](NC(=O)CC(NC(=O)c2ccccc2)c2cccc(Cl)c2)B(O)O)c1` (some centres undefined), for which the IC50 result was “Not Active”.

The same assay, now with this note: read-out: IC50.
In the case of `CC(C)C[C@H](NC(=O)CC(NC(=O)c1cccnc1)c1cccc(Cl)c1)B(O)O` (some centres undefined), the 50% inhibitory concentration (IC50) turned out to be 22.9 nM. For the compound `CC(C)C[C@H](NC(=O)CC(NC(=O)c1ccccc1)c1ccccc1F)B(O)O` (some centres undefined), the IC50 came to 38.9 nM.

On to `CC(C)C[C@H](NC(=O)CC(NC(=O)c1ccccc1)c1cccc(F)c1)B(O)O` (some centres undefined), for which the IC50 was determined as 19 nM. On the same count and under the same terms, to `CC(C)C[C@H](NC(=O)CC(NC(=O)c1ccccc1)c1ccc([N+](=O)[O-])cc1)B(O)O` (some centres undefined) belongs 35.4 nM. For `CC(C)C[C@H](NC(=O)CC(NC(=O)[C@H]1CCCc2ccccc21)c1cccc(Cl)c1)B(O)O` (some centres undefined), the IC50 was 21.8 nM. `CC(C)C[C@H](NC(=O)CC(NC(=O)c1cccnc1)c1ccccc1F)B(O)O` (some centres undefined): the 50% inhibitory concentration (IC50) was found to be 1100 nM. Regarding `COc1cccc(C(CC(=O)N[C@@H](Cc2ccc(F)cc2)B(O)O)NC(=O)c2cccnc2)c1` (some centres undefined), the IC50 was 63 nM.

On to `CCCC[C@H](NC(=O)CC(NC(=O)c1ccccc1)c1cccc(Cl)c1)B(O)O` (some centres undefined), for which the half-inhibitory concentration (IC50) came to 316 nM.

Take `Cc1ccc(C[C@H](NC(=O)CC(NC(=O)c2ccccc2)c2cccc(Cl)c2)B(O)O)cc1` (some centres undefined): the 50% inhibitory concentration (IC50) amounted to 1150 nM. The same measure, in the same setting: next, `Cc1cccc(C(CC(=O)N[C@@H](CC(C)C)B(O)O)NC(=O)c2cccnc2)c1` (some centres undefined): 50.1 nM; `CCCC[C@H](NC(=O)CC(NC(=O)c1cccnc1)c1cccc(OC)c1)B(O)O` (some centres undefined): 1480 nM; `COc1cccc(C(CC(=O)N[C@@H](CC(C)C)B(O)O)NC(=O)c2cccnc2)c1` (some centres undefined): 19 nM. With `O=C(CC(NC(=O)c1ccccc1)c1cccc(F)c1)N[C@@H](Cc1ccccc1)B(O)O` (some centres undefined), the IC50 was 1200 nM. Turning to `COc1cccc(C(CC(=O)N[C@@H](CC(C)C)B(O)O)NC(=O)[C@H]2CCCc3ccccc32)c1` (some centres undefined), the IC50 came to 28.1 nM. On to `COc1ccc(C(CC(=O)N[C@@H](CC(C)C)B(O)O)NC(=O)c2ccccc2)cc1` (some centres undefined), for which the IC50 came to 32.8 nM. On the same count and under the same terms, to `COc1ccccc1C(CC(=O)N[C@@H](CC(C)C)B(O)O)NC(=O)c1ccccc1` (some centres undefined) belongs 224 nM; to `CCCC[C@H](NC(=O)CC(NC(=O)c1ccccc1)c1cccc(F)c1)B(O)O` (some centres undefined), 1250 nM; to `CC(C)C[C@H](NC(=O)CC(NC(=O)c1cccc2c1CCCC2)c1cccc(Cl)c1)B(O)O` (some centres undefined), 190 nM. As for `COc1ccccc1C(CC(=O)N[C@@H](CC(C)C)B(O)O)NC(=O)c1cccnc1` (some centres undefined), the half-inhibitory concentration (IC50) amounted to 87 nM. As for `CC(C)C[C@H](NC(=O)CC(NC(=O)c1ccccc1)c1ccc(Cl)cc1)B(O)O` (some centres undefined), the half-maximal inhibitory concentration (IC50) stood at 20.8 nM. As for `O=C(CC(NC(=O)c1ccccc1)c1cccc(F)c1)N[C@@H](Cc1ccc(F)cc1)B(O)O` (some centres undefined), the IC50 turned out to be 75.8 nM. As to `CC(C)C[C@H](NC(=O)CC(NC(=O)c1cccnc1)c1ccc([N+](=O)[O-])cc1)B(O)O` (some centres undefined), the half-maximal inhibitory concentration (IC50) worked out at 7300 nM. Take `O=C(CC(NC(=O)c1ccccc1)c1cccc(Cl)c1)N[C@@H](Cc1ccc(F)cc1)B(O)O` (some centres undefined): the 50% inhibitory concentration (IC50) was 194 nM. With `COc1cccc(C(CC(=O)N[C@@H](Cc2ccccc2)B(O)O)NC(=O)c2cccnc2)c1` (some centres undefined), the IC50 worked out at 1090 nM. Regarding `CC(C)C[C@H](NC(=O)CC(NC(=O)c1ccccc1)c1ccc(F)cc1)B(O)O` (some centres undefined), the concentration for half-maximal inhibition (IC50) was determined as 34.6 nM. In the case of `COc1cccc(C(CC(=O)N[C@@H](CC(C)C)B(O)O)NC(=O)c2ccccc2)c1` (some centres undefined), the IC50 amounted to 46.7 nM. As for `O=C(CC(NC(=O)c1ccccc1)c1cccc(F)c1)N[C@@H](Cc1ccccc1F)B(O)O` (some centres undefined), the IC50 came out at 301 nM. As to `COc1cccc(C(CC(=O)N[C@@H](Cc2cccc(C)c2)B(O)O)NC(=O)c2cccnc2)c1` (some centres undefined), the IC50 is 1770 nM. `COc1cccc(C(CC(=O)N[C@@H](CC(C)C)B(O)O)NC(=O)c2cccc3c2CCCC3)c1` (some centres undefined): the 50% inhibitory concentration (IC50) came out at 158 nM. Regarding `Cc1ccccc1C(CC(=O)N[C@@H](CC(C)C)B(O)O)NC(=O)c1ccccc1` (some centres undefined), the IC50 was determined as 1250 nM. Consider `CC(C)C[C@H](NC(=O)CC(NC(=O)c1ccccc1)c1cccc(Cl)c1)B(O)O` (some centres undefined), for which the IC50 was determined as 16.5 nM.

For `CC(C)C[C@H](NC(=O)CC(NC(=O)c1ccccc1)c1ccccc1Cl)B(O)O` (some centres undefined), the concentration for half-maximal inhibition (IC50) is 89.1 nM.

In the case of `CC(C)C[C@H](NC(=O)CC(NC(=O)c1cccnc1)c1ccc(F)cc1)B(O)O` (some centres undefined), the IC50 is 590 nM.

Regarding `COc1cccc(C(CC(=O)N[C@@H](Cc2cccc(F)c2)B(O)O)NC(=O)c2cccnc2)c1` (some centres undefined), the IC50 amounted to 89.1 nM. As for `CC(C)C[C@H](NC(=O)CC(NC(=O)c1cnccn1)c1cccc(F)c1)B(O)O` (some centres undefined), the IC50 was 269 nM.

For `Cc1ccccc1C(CC(=O)N[C@@H](CC(C)C)B(O)O)NC(=O)c1cccnc1` (some centres undefined), the IC50 turned out to be 1250 nM. With `CC(C)C[C@H](NC(=O)CC(NC(=O)c1ccc2ccccc2c1)c1cccc(Cl)c1)B(O)O` (some centres undefined), the half-inhibitory concentration (IC50) was 117 nM. For `CC(C)C[C@H](NC(=O)CC(NC(=O)c1ccccc1)c1cccc([N+](=O)[O-])c1)B(O)O` (some centres undefined), the IC50 turned out to be 42.6 nM.

With `COc1cccc(C(CC(=O)N[C@@H](Cc2ccc(C)cc2)B(O)O)NC(=O)c2cccnc2)c1` (some centres undefined), the IC50 was determined as 930 nM. Consider `O=C(CC(NC(=O)c1ccccc1)c1cccc(F)c1)N[C@@H](Cc1cccc(F)c1)B(O)O` (some centres undefined), for which the IC50 is 131 nM. In the case of `Cc1ccc(C[C@H](NC(=O)CC(NC(=O)c2ccccc2)c2cccc(F)c2)B(O)O)cc1` (some centres undefined), the 50% inhibitory concentration (IC50) amounted to 501 nM. With `CC(C)C[C@H](NC(=O)CC(NC(=O)c1ccccc1)c1ccccc1)B(O)O` (some centres undefined), the half-maximal inhibitory concentration (IC50) was found to be 39.8 nM. In the case of `CC(C)C[C@H](NC(=O)CC(NC(=O)c1cnccn1)c1cccc(Cl)c1)B(O)O` (some centres undefined), the concentration for half-maximal inhibition (IC50) was determined as 97.7 nM. On to `CC(C)C[C@H](NC(=O)CC(NC(=O)c1cccnc1)c1cccc([N+](=O)[O-])c1)B(O)O` (some centres undefined), for which the IC50 turned out to be 26.9 nM. Take `CC(C)C[C@H](NC(=O)CC(NC(=O)C1CCCCC1)c1cccc(F)c1)B(O)O` (some centres undefined): the IC50 is 33.1 nM. Take `Cc1ccc(C(CC(=O)N[C@@H](CC(C)C)B(O)O)NC(=O)c2ccccc2)cc1` (some centres undefined): the IC50 stood at 26.3 nM. The same measure, in the same setting: next, `Cc1cccc(C(CC(=O)N[C@@H](CC(C)C)B(O)O)NC(=O)c2ccccc2)c1` (some centres undefined): 50.1 nM; `COc1cccc(C(CC(=O)N[C@@H](Cc2ccccc2F)B(O)O)NC(=O)c2cccnc2)c1` (some centres undefined): 602 nM; `Cc1cccc(C[C@H](NC(=O)CC(NC(=O)c2ccccc2)c2cccc(F)c2)B(O)O)c1` (some centres undefined): 120 nM. With `O=C(CC(NC(=O)c1ccccc1)c1cccc(Cl)c1)N[C@@H](Cc1ccccc1F)B(O)O` (some centres undefined), the IC50 turned out to be 371 nM. Still for that read-out and setting: next, `O=C(CC(NC(=O)c1ccccc1)c1cccc(Cl)c1)N[C@@H](Cc1ccccc1)B(O)O` (some centres undefined): 1620 nM.
